The record followed here is ChEMBL document CHEMBL3244416, “Structural requirements for progestational activity. Synthesis and properties of rac-8alpha,9beta,10alpha,14beta-progesterone” (1979).

The target in assay [1] is T1, Progesterone receptor (Oryctolagus cuniculus) (UniProt P06186).
T1 sequence (whole entry): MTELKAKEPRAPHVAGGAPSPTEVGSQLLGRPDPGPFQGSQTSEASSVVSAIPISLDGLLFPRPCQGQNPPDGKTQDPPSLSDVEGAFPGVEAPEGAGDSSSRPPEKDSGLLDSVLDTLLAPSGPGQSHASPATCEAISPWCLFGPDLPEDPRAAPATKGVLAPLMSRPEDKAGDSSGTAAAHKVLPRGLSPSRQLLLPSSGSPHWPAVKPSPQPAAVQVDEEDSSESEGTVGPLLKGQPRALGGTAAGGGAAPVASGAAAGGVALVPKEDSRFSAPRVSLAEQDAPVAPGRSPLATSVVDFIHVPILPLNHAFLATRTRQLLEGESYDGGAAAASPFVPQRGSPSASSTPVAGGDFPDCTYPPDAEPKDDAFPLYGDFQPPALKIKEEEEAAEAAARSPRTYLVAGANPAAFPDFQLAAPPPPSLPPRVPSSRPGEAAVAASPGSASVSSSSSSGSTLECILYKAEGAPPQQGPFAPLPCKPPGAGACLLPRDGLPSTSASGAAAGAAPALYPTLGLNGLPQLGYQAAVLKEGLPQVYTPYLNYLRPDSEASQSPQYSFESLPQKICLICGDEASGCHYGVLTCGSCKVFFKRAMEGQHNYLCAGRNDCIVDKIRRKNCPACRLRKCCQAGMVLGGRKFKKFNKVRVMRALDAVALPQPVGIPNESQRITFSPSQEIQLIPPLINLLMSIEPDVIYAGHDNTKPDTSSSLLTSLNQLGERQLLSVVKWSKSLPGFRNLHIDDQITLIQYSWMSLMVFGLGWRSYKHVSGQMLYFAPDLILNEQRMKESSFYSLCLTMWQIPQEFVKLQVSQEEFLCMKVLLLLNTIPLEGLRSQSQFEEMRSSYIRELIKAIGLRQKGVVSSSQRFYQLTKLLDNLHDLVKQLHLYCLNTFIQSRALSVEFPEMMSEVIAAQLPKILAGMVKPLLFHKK
Description: Displacement of [3H]-progesterone from progesterone receptor in rabbit uterine cytosol relative to progesterone. The settings on record: Uterus.

Assay [2] deals with Oryctolagus cuniculus. Description: Progestational activity in rabbit assessed as mean proliferation index at 4 mg, sc by Clauberg assay relative to control. The assay is classed as functional. An outline of the steps: (§1)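 Modified Clauberg assay in rabbits, 2 animals per dose group, with the total dose given by subcutaneous injection. Uterine progestational proliferation was scored histologically by McPhail's method and reported as the range and mean proliferation index. Uterine weight was reported as the group mean.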

The subject of assay [3] is Oryctolagus cuniculus. Description: Progestational activity in rabbit assessed as range of proliferation index at 0.4 mg, sc by Clauberg assay relative to control. The assay is classed as functional. The procedure, abridged: as §1
Assay [4] has as its system Oryctolagus cuniculus. Description: Progestational activity in rabbit assessed as mean uterine weight at 4 mg, sc by Clauberg assay. The assay is classed as functional. An outline of the steps: as §1
Assay [5] relates to Oryctolagus cuniculus. Briefly: Progestational activity in rabbit assessed as range of proliferation index at 4 mg, sc by Clauberg assay relative to control. The assay is classed as functional. The procedure, abridged:
as §1

Assay [6] concerns Oryctolagus cuniculus. Description: Progestational activity in rabbit assessed as mean proliferation index at 0.4 mg, sc by Clauberg assay relative to control. The assay is classed as functional. The procedure, abridged: as §1
Assay [7] relates to Oryctolagus cuniculus. Briefly: Progestational activity in rabbit assessed as mean uterine weight at 0.4 mg, sc by Clauberg assay. The assay is classed as functional. The procedure, abridged:
as §1

The test system of assay [8] is Oryctolagus cuniculus. Description: Progestational activity in rabbit assessed as mean proliferation index at 0.5 mg, sc by Clauberg assay relative to control. The assay is classed as functional. An outline of the steps: as §1
The test system of assay [9] is Oryctolagus cuniculus. Description: Progestational activity in rabbit assessed as range of proliferation index at 0.2 mg, sc by Clauberg assay relative to control. The assay is classed as functional. An outline of the steps: as §1
The subject of assay [10] is Oryctolagus cuniculus. Briefly: Progestational activity in rabbit assessed as mean uterine weight at 0.2 mg, sc by Clauberg assay. The assay is classed as functional. The procedure, abridged:
as §1

Assay [11] deals with Oryctolagus cuniculus. Description: Progestational activity in rabbit assessed as range of proliferation index at 0.5 mg, sc by Clauberg assay relative to control. The assay is classed as functional. The procedure, abridged: as §1
The test system of assay [12] is Oryctolagus cuniculus. Description: Progestational activity in rabbit assessed as mean uterine weight at 0.5 mg, sc by Clauberg assay. The assay is classed as functional. An outline of the steps: as §1
Assay [13] concerns Oryctolagus cuniculus. Briefly: Progestational activity in rabbit assessed as mean proliferation index at 0.2 mg, sc by Clauberg assay relative to control. The assay is classed as functional. The procedure, abridged: as §1

Structures are written as SMILES.

`CC(=O)[C@H]1CC[C@@H]2[C@H]3CCC4=CC(=O)CC[C@@]4(C)[C@@H]3CC[C@]12C` (racemic): the RBA in assay [1] was determined as 2%. For the same compound, the Ratio with Oryctolagus cuniculus [2] is 2; with Oryctolagus cuniculus [3] it was 0; in the assay with Oryctolagus cuniculus [5], 1; with Oryctolagus cuniculus [6], 0. In addition, the results for the Activity in the assay on Oryctolagus cuniculus [4] and with Oryctolagus cuniculus [7] were 1.24 g and 0.79 g, respectively.
With `CC(=O)[C@H]1CC[C@H]2[C@@H]3CCC4=CC(=O)CC[C@]4(C)[C@H]3CC[C@]12C` [PROGESTERONE], the Ratio with Oryctolagus cuniculus [8] was 3.5; in the assay with Oryctolagus cuniculus [9], 0.5; in the assay on Oryctolagus cuniculus [11] it was 3.5; in the assay with Oryctolagus cuniculus [13] it was 0.75. Besides, the Activity in the assay with Oryctolagus cuniculus [10] was 1.49 g; with Oryctolagus cuniculus [12] it was 2.34 g.
